# Screening data as filed in PubChem BioAssay.
# Mdm2 MdmX PPI – inhibitors of human Mdm2/MdmX interaction; inhibition, % at 8 µM; SaOS-2 split-luciferase Mdm2/MdmX complementation, luminescence; 3% of 330,000 active; O15151+Q00987;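 active = inhibition of at least 50% at 8 µM in the primary screen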
# Granule exo inh – lytic granule exocytosis inhibition; AID 651702; 0.66% of 360,000 active; TALL-104 LAMP-1 surface exposure, flow cytometry; cells stimulated with thapsigargin and PMA; inhibition, % at 10 µM;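 active = inhibition above about 55%, limit read from the data; inconclusive = no clear call, values can overlap the other calls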
# UPR CHOP act – apoptotic UPR (CHOP) activation | activation, % at 10 µM | AID 449763 | CHO-CHOP luciferase reporter, luminescence; percent of tunicamycin response over DMSO baseline | 0.34% of 330,000 active;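 active = at 10 µM dose, activation of 40% or more, normalized to positive control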
#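 Test system: CHO CHOP reporter cells. Input: 500 CHO-CHOP cells per well. Medium: F12 with 10% FBS. Technique: luciferase luminescence. Measure: percent activation relative to tunicamycin control. Dosing: 10 µM compound, 0.5% DMSO. Timing: 16-18 h cell attachment, then 6 h compound exposure, 37 °C.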
# UPR XBP1 act – adaptive UPR (XBP1) activation; activation, % at 20 µM; CHO-XBP1 luciferase reporter, IRE1-XBP1 UPR activation, luminescence; percent of tunicamycin response, DMSO as zero; 0.33% of 330,000 active;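 active = versus positive control, 20 µM dose yields 30% or more activation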
#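 Assay system: CHO-XBP1 luciferase reporter cells; Schedule: 6 h treatment, 37 °C; Detection: glow luminescence from Steady-Glo reagent; Benchmarks: high control tunicamycin 10 µg/mL final, low control DMSO vehicle only.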
# ABHD5 PLIN5 PPI – inhibitors of human ABHD5-perilipin-5 interaction | Q00G26+Q8WTS1 | Split G. princeps luciferase complementation, luminescence, 4 h | inhibition, % at 4 µM | 0.78% of 360,000 active | AID 602281;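 active = inhibition above the mean inhibition across every tested compound plus 3 SD, cut at about 22% in these data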
# Mdm2-MdmX conf – human Mdm2/MdmX binding inhibition, confirmed; shares compounds with Mdm2 MdmX PPI; luminescent assay; inhibition, % at 8 µM; 55% of 10,000 active; AID 489028; in the data active = inhibition above about 40%
# Full FLuc ctr – inhibits full-length luciferase, flagging false Mdm2/MdmX hits; shares compounds with Mdm2 MdmX PPI; SaOS-2 full-length luciferase counterscreen, luminescence; inhibition, % at 8 µM; 77% of 6,200 active; AID 504607;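 active = mean inhibition at 8 µM reaching about 37%, which flags the compound as non-specific, limit read from the data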;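 note: p53-null SaOS-2 cells with luciferase driven by a doxycycline-inducible promoter; compound on cells about two nights before reading with doxycycline added after day one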
# Numbers stand for hits; – = inactive; ? = inconclusive; · = no result given. In the library only some 4% were active in any assay of this set; here they are far more common.
SMILES,Mdm2 MdmX PPI,Granule exo inh,UPR CHOP act,UPR XBP1 act,ABHD5 PLIN5 PPI,Mdm2-MdmX conf,Full FLuc ctr
CCCc1nc2oc3c(NCCCN(C)C)ncnc3c2c2c1CCCC2,100,–,–,–,–,85,52
O=C(CCN1C(=O)/C(=C/c2ccccc2)SC1=S)N[C@@H](CO)Cc1ccccc1,89,–,–,–,–,72,50
CCN1C(=O)c2cccc3c(Cl)ccc1c23,50,–,–,–,–,–,·
CCN(Cc1ccccc1)S(=O)(=O)c1ccc(C(=O)N(CCCN(C)C)c2nc3cc(C)cc(C)c3s2)cc1,97.7,–,–,–,–,54.6,67.5
O=C(Nc1nc(-c2ccccn2)cs1)c1ccc([N+](=O)[O-])o1,76.7,–,–,–,–,68.0,37.2
Cc1ccccc1S(=O)(=O)NC1OC(=O)C(Oc2ccccc2)=C1Br (configuration not stated),–,–,–,–,–,·,·
CCCc1cc(=O)oc2c3c(cc(OCC(=O)N[C@@H](C)C(=O)O)c12)OC(C)(C)CC3,–,–,–,–,–,·,·
COc1ccc(C)cc1N=Nc1ccc(O)c2ncccc12,·,–,·,·,–,·,·
Cc1cccc2cc(C#N)c(SCC(=O)NNC(=O)Cc3ccccc3)nc12,78.0,–,–,–,–,–,·
COc1ccccc1-n1cc([C@@H]2C[C@H]3CN(c4ccccc4)C(=O)[C@]34CCCN24)cn1,77,–,–,–,–,–,·
COc1cc(CC(=O)OCC(=O)c2ccc3c(c2)OCCO3)cc(OC)c1OC,66,–,–,–,–,54,101
Cc1ccc(C(NC(=O)N2CCOCC2)=C(Cl)Cl)cc1F,51,–,–,–,–,–,·
O=C(Nc1cccc(-c2cccc(Cl)c2)c1)C1CCN(Cc2ccccn2)CC1,–,–,–,–,–,·,·
COc1ccc(NC(=O)C#Cc2ccccc2)cc1OC,57,–,–,–,–,–,·
Cc1ccc(S(=O)(=O)N2CCOC23CCN(S(=O)(=O)c2cccs2)CC3)cc1,–,–,–,–,–,·,·
O=C(c1nn2c(C(F)(F)F)cc(-c3ccco3)nc2c1Br)N1CCCc2ccccc21,57,–,–,–,–,44,48
O=C(N/N=C/c1ccccn1)c1ccc(Br)o1,–,–,–,–,–,·,·
COc1ccccc1CNc1nc2nc3c(c(=O)n2[nH]1)CCC3,–,–,–,–,–,·,·
CCN(CC)C(=O)Cn1c(=O)n(-c2ccccc2)c(=O)c2c3c(sc21)CCC3,–,–,–,–,–,·,·
O=C(Cn1cc(COc2cc(F)cc(F)c2)nn1)c1ccc(O)cc1,·,–,·,·,–,·,·
O=C(N/N=C/c1ccccc1O)c1cccc2ccccc12,53,–,–,–,–,53,46
CCOc1ccc(C(=O)NC(=S)N(Cc2ccccc2)Cc2ccccc2)cc1,·,–,·,·,–,·,·
CC(Sc1ccc(Cl)cc1)C(=O)NNC(=O)c1ccncc1 (configuration not stated),–,–,–,–,–,·,·
Cn1nccc1C(=O)N/N=C/c1c(O)ccc2ccccc12,82,–,–,–,–,80,–
COc1cc(/C=C/C(=O)N2CCC=CC2=O)cc(OC)c1OC,100,–,–,–,–,63,–
SMILES,Mdm2 MdmX PPI,Granule exo inh,UPR CHOP act,UPR XBP1 act,ABHD5 PLIN5 PPI,Mdm2-MdmX conf,Full FLuc ctr
COC(=O)c1ccc(Nc2cc(C)nc3ccc(C)cc23)cc1,100,–,–,–,–,66,52
O=C(C1CCCO1)N1CCN(c2ncccn2)CC1 (configuration not stated),–,–,–,–,–,·,·
CCN(CC)c1ccc(/C=N/NC(=S)NCc2ccccc2)c(O)c1,60,–,–,–,–,44,44
O=C(N[C@H]1CCC(=O)N([C@H](CSc2ccccc2)Cc2ccccc2)CC1)OCc1ccccc1,–,–,–,–,–,·,·
ClCc1nc2ccccc2c2ccccc12,51.7,–,–,–,–,–,·
C=CCC[C@@H](Cc1ccc(F)cc1)C(=O)OC[C@@H](Cc1c[nH]c2ccccc12)NC(=O)[C@H](CC=C)CC(=O)N(CCO)Cc1ccccc1,94.2,–,–,–,–,–,·
Cc1nn(CC(=O)N2CCC(N3CCCCC3)CC2)c(=O)c2c1sc1ccccc12,–,–,–,–,–,·,·
CC(=O)N(c1ccccc1)C1CCCC1,–,–,–,–,–,·,·
O=C(Nc1ccc(Cl)cc1)c1ccc2snnc2c1,–,–,–,–,–,·,·
Cn1c(=Nc2ccc(N3CCOCC3)cc2)ccc2ccccc21,–,–,–,–,–,·,·
C[N+](C)(C)CC/C=C1/c2ccccc2CSc2ccccc21,–,–,–,–,–,·,·
COc1cccc(N2CCN(c3nc(-c4ccccc4C)cc(=O)[nH]3)CC2)c1,95,–,–,–,–,76,81
COC(=O)[C@@]1(Cc2ccc(F)cc2)[C@H]2c3cc(C(=O)N(C)C)n(CCO)c3C[C@H]2CN1C(=O)c1ccccc1,·,–,·,·,–,·,·
COc1ccccc1N1CCN(C(=O)c2noc(C)c2[N+](=O)[O-])CC1,–,–,–,–,–,·,·
Cc1cc(C)nc(N(C#N)Cc2ccc(Cl)cc2)n1,–,–,–,–,–,·,·
O=C(Oc1c(CN2CCOCC2)cc(Cl)c2cccnc12)c1ccccc1,–,–,–,–,–,·,·
Cc1c(CN2CCC(C(=O)Nc3cccc(-c4cccc(Cl)c4)c3)CC2)cnn1C,58,–,–,–,–,–,·
CCc1ccc2nc(N(CCCN(C)C)C(=O)c3ccc(C(=O)c4ccccc4)cc3)sc2c1,74,–,–,–,–,–,·
C=CCn1cc(CN2CCC(C(=O)Nc3cccc(-c4cccc(F)c4)c3)CC2)c(C)n1,51,–,–,–,–,–,·
O=C(N/N=C/c1c(O)ccc2ccccc12)c1ccc(Br)o1,87,–,–,–,–,81,54
CCc1cccc(CC)c1NC(=S)NCCc1c(C)[nH]c2ccccc12,50.7,–,–,–,–,–,·
CCN(Cc1ccccc1)S(=O)(=O)c1ccc(F)cc1,–,–,–,–,–,·,·
Cc1ccccc1[C@@]1(C)ON(c2ccccc2C(F)(F)F)C1=O,81,–,–,–,–,–,·
